Experimental data reported in paper PMC4124904 (British journal of haematology, 2010).
Values belong to the compound of their own block, whether it stands above or below them.

Legend:
[1] = system: histone-H3 acetylation in PBMCs; test: Histone-H3 acetylation in PBMCs; format: in vivo, human
TOP2A mRNA = test: Real-time PCR of TOP2A mRNA expression in PBMCs; format: in vivo, human
[2] = system: patients with refractory cutaneous T cell lymphoma (CTCL); conditions: et al 2007, cited from earlier work
[3] = system: patients with relapsed or refractory leukaemia; test: Phase I safety and tolerability: adverse events, DLT, MTD; format: in vivo, human; conditions: Schedule B: for 3 days, with idarubicin 12 mg/m^2/d IV for 3 days
[4] = Pharmacokinetic analysis of vorinostat and two metabolites; format: in vivo, human; conditions: for Tmax / Cmax: human, serum
Summary of the method: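 Relapsed/refractory leukaemia patients self-dosed oral HDAC inhibitor TID for 14 days (arm A) or 3 days (arm B), 3+3 escalation from 100 mg, with anthracycline 12 mg/m2 IV over 30 min on days 1–3. Blood clotted 20–30 min at 4°C, spun 2,000 × g 15 min at 4°C, serum stored at -70°C. […] Dosing times unrecorded, so only Cmax and Tmax were derived.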

[5] = Pharmacokinetic analysis of idarubicin in plasma; format: in vivo, human; conditions: for Cmax: iv, Maximum idarubicin plasma concentration (cmax), schedule A

SMILES: O=C(CCCCCCC(=O)Nc1ccccc1)NO [vorinostat]
- Patients with detectable histone acetylation at day 21 ([1]; 3-day schedule of vorinostat): 50%
- Patient samples with increased histone-H3 acetylation ([1]; 15 of 33 available patient samples, both schedules): 46%
- Patients with increased histone-H3 acetylation ([1]; schedule A): 5/11
- Patients with increased histone-H3 acetylation ([1]; schedule B): 10/22
- Change of TOP2A mRNA levels relative to pretreatment (TOP2A mRNA; schedule A, day 1 to day 21, p=0.016, Wilcoxon signed rank test): downregulation
- Change of TOP2A mRNA levels relative to pretreatment (TOP2A mRNA; schedule B, by day 3 of therapy, p=0.168, Wilcoxon, returned to baseline later): trend towards downregulation
- Response rate ([2]; Phase II, 3 different schedules, refractory CTCL, ref Duvic): 24%
- Objective response rate ([2]; second Phase II trial, progressive or refractory CTCL, ref Olsen): 30%
- Maximum tolerated dose (MTD) of vorinostat [3]: 400 mg TID
- Plasma concentrations achieved ([4]; TID dosing for 3 days, dose levels of 400 mg and 500 mg): > 2000 nM
- Tmax ([4]; oral): 1 to 3 h
- Cmax ([4]; oral, Median Cmax for vorinostat, non-responders): 800 nM
- Tmax ([4]; po, 100 mg): 2.5 h
- Cmax ([4]; po, 100 mg, Vorinostat Mean Cmax, vorinostat 100 mg TID for 3 days oral, with idarubicin, N=3): 688 nM
- Cmax ([4]; po, 100 mg, Vorinostat Median Cmax (Range), vorinostat 100 mg TID for 3 days oral, with idarubicin, N=3): 331 nM
- Cmax ([4]; po, 200 mg, Vorinostat Mean Cmax, vorinostat 200 mg TID for 3 days oral, with idarubicin, N=3): 522 nM
- Cmax ([4]; po, 200 mg, Vorinostat Median Cmax (Range), vorinostat 200 mg TID for 3 days oral, with idarubicin, N=3): 443 nM
- Tmax ([4]; po, 300 mg): 2.5 h
- Tmax ([4]; po, 400 mg): 2.25 h
- Vorinostat Median Tmax ([4]; vorinostat 100 mg TID for 3 days oral, with idarubicin, N=3): 2 h
- Vorinostat Median Tmax ([4]; vorinostat 200 mg TID for 3 days oral, with idarubicin, N=3): 1 h
- Vorinostat Median Tmax ([4]; vorinostat 500 mg TID for 3 days oral, with idarubicin, N=5): 3 h

- half-life ([5]; human, plasma, intravenous): ~11 h
- Cmax ([5]; human, plasma, mean, idarubicin 30-min intravenous infusion): 66.1 ng/mL
- Cmax ([5]; human, plasma, range, idarubicin 30-min intravenous infusion): 19.5 to 139 ng/mL
- Idarubicin peak plasma concentration, mean ([5]; schedule B, idarubicin 30-min intravenous infusion): 55.4 ng/mL
SMILES: CC(=O)[C@]1(O)Cc2c(O)c3c(c(O)c2[C@@H](O[C@H]2C[C@H](N)[C@H](O)[C@H](C)O2)C1)C(=O)c1ccccc1C3=O [idarubicin]
